From ChEMBL document CHEMBL3352044, “Synthesis and structure-activity relationship studies of N-benzyl-2-phenylpyrimidin-4-amine derivatives as potent USP1/UAF1 deubiquitinase inhibitors with anticancer activity against nonsmall cell lung cancer” (J Med Chem, 2014)
In brackets after ≈: the same amount, converted by molar mass. Values belong to the compound of their own block, whether it stands above or below them. Activity calls are given as the source filed them. The rule behind the calls is not given here.

Columns and labels:
[1] = target: T1, Ubiquitin carboxyl-terminal hydrolase 1/WD repeat-containing protein 48 (Homo sapiens, UniProt O94782+Q8TAF3); assay: Inhibition of human USP1/UAF1 using ubiquitin-rhodamine110 substrate by fluorescence assay
T1 sequence (O94782 whole entry): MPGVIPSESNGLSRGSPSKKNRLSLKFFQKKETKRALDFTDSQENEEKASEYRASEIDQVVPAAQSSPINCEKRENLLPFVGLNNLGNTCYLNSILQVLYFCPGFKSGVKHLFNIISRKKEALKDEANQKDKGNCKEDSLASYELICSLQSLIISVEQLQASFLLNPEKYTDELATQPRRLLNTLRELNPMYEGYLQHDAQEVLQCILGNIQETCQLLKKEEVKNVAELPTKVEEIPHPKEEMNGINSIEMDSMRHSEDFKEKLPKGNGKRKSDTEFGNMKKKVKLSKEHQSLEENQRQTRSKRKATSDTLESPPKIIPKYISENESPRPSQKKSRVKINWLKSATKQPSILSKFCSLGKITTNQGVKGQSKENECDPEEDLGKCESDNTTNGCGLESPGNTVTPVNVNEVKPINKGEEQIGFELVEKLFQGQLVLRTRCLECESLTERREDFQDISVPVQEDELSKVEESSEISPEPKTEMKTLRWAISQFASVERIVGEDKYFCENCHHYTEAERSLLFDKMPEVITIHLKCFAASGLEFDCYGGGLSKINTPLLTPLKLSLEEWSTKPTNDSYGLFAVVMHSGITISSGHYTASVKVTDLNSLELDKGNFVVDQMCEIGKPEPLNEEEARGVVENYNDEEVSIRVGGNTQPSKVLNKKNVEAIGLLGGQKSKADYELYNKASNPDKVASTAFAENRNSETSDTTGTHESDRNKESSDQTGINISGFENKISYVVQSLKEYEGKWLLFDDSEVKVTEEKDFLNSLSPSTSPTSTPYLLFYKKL
T1 sequence (Q8TAF3 whole entry): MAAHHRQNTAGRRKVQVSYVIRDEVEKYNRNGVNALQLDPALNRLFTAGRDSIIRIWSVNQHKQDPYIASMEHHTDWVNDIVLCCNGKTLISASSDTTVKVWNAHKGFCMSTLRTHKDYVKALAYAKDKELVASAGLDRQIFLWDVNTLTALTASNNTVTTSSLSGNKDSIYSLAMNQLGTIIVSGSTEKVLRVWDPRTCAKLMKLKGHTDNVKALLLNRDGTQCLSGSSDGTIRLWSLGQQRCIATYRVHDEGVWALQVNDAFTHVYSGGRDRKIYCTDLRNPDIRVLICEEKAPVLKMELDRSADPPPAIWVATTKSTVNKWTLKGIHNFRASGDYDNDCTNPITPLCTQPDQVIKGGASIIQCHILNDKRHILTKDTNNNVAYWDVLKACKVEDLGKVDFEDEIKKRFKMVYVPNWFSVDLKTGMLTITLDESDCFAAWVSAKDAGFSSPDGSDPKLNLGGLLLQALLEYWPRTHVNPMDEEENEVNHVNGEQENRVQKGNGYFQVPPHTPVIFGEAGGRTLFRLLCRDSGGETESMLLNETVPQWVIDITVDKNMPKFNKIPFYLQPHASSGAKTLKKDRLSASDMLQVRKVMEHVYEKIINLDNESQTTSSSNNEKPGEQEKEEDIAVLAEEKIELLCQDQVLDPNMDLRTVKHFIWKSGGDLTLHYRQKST

[2] = system: Liver microsome; assay: Half life in rat liver microsomes in presence of NADPH; type: ADME
Procedure, shortened: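 Rat liver microsomes with NADPH; half-life in minutes.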

[3] = target: T1, Ubiquitin carboxyl-terminal hydrolase 1/WD repeat-containing protein 48; assay: Inhibition of human USP1/UAF1 in human H1299 cells assessed as reduction in colony formation up to 25 uM after 7 days; type: cell-based
[4] = Cytotoxicity against human H1299 cells assessed as reduction in colony formation at 5 uM after 7 days; type: functional; conditions: NCI-H1299, 168 h, read-out: INH
Procedure, shortened: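 H1299 cells seeded at 200 cells/well, attached overnight, then exposed to 5 μM compound or equal volume DMSO. After 7 days, fixed with 20% methanol and stained with 0.1% crystal violet; percent survival scored versus DMSO control.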

[5] = target: Ubiquitin carboxyl-terminal hydrolase 1/WD repeat-containing protein 48 (Homo sapiens, UniProt O94782); assay: Inhibition of human USP1/UAF1 using ubiquitin-rhodamine110 substrate by fluorescence assay
Sequence of Ubiquitin carboxyl-terminal hydrolase 1/WD repeat-containing protein 48 (Homo sapiens, UniProt O94782) (O94782 whole entry): as the sequence (O94782 whole entry) above
Sequence of Ubiquitin carboxyl-terminal hydrolase 1/WD repeat-containing protein 48 (Homo sapiens, UniProt O94782) (Q8TAF3 whole entry, further chain): as the sequence (Q8TAF3 whole entry) above

[6] = species on record: Homo sapiens; assay: Inhibition of Calcium channel (unknown origin) at 10 uM
Procedure, shortened: (§1)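 Single concentration of 10 μM in an 80-target panel of GPCRs, ion channels and transporters; percent inhibition recorded.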

[7] = Lipophilicity, log D of the compound at pH 7.4 by shake-flask method; type: physicochemical; conditions: buffer
Procedure, shortened: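 Log D at pH 7.4 by miniaturized (scaled-down) shake-flask method.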

[8] = target: T2, Adenosine receptor A3 (Homo sapiens) (UniProt P0DMS8); assay: Inhibition of adenosine A3 receptor (unknown origin) at 10 uM
T2 sequence (whole entry): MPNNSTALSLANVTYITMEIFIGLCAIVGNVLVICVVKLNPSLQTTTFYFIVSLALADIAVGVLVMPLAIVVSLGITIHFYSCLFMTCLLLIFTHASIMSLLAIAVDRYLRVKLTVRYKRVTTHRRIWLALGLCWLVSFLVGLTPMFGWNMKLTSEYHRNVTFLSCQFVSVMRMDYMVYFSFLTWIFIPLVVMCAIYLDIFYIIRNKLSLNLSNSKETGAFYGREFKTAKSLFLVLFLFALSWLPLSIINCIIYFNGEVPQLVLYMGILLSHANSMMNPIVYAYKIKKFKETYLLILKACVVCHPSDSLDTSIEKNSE
Procedure, shortened: as §1

[9] = Stability of the compound in mouse plasma after 2 hrs; type: ADME, cell-free; conditions: read-out: Stability
Procedure, shortened: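 Mouse plasma incubation for 2 h; percent compound remaining.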

[10] = system: Liver microsome; assay: Half life in human liver microsomes; type: ADME
Procedure, shortened: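 Human liver microsomes in the presence of NADPH; half-life (min).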

[11] = target: 5-hydroxytryptamine receptor 2A (Homo sapiens) (UniProt P28223); assay: Inhibition of 5-HT2A (unknown origin) at 10 uM
Sequence of 5-hydroxytryptamine receptor 2A (Homo sapiens) (P28223 whole entry): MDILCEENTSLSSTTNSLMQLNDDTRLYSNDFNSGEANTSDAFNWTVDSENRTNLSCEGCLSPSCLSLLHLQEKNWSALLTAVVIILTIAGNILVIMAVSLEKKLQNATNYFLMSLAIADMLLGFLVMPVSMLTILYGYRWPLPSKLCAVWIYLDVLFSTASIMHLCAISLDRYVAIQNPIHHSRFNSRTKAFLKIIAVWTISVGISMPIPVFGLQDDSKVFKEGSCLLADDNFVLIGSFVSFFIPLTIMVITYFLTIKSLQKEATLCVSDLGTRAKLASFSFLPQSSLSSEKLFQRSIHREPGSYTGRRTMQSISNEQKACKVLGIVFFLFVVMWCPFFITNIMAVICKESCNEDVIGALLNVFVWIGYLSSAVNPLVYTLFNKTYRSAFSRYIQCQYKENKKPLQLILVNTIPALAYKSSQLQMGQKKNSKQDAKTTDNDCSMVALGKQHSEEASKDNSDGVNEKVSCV
Procedure, shortened: as §1

[12] = target: Melatonin receptor type 1A (Homo sapiens) (UniProt P48039); assay: Inhibition of MT1 (unknown origin) at 10 uM
Sequence of Melatonin receptor type 1A (Homo sapiens) (P48039 whole entry): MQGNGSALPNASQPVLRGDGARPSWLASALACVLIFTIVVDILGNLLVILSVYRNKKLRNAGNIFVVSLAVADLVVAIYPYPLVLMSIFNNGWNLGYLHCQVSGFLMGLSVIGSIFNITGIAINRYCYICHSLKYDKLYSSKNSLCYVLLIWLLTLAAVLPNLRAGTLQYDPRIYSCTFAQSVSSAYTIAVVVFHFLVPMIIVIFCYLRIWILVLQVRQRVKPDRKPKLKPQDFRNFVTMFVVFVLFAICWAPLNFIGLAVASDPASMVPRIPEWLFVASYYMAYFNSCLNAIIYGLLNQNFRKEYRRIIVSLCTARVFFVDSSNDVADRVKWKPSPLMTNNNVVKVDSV
Procedure, shortened: as §1

[13] = target: 5-hydroxytryptamine receptor 2B (Homo sapiens) (UniProt P41595); assay: Inhibition of 5-HT2B (unknown origin) at 10 uM
Sequence of 5-hydroxytryptamine receptor 2B (Homo sapiens) (P41595 whole entry): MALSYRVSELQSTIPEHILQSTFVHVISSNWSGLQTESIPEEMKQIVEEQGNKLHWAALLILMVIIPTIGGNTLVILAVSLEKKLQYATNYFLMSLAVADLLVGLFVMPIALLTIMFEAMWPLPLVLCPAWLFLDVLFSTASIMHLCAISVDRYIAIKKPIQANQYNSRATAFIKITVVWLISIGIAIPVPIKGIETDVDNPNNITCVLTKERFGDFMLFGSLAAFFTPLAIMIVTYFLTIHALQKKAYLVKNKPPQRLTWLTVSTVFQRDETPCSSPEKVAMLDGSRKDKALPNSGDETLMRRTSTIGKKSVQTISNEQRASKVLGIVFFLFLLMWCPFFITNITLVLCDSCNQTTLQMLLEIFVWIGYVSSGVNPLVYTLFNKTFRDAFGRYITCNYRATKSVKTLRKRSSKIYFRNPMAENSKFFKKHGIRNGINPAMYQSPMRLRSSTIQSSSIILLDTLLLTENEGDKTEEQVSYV
Procedure, shortened: as §1

[14] = target: T3, Peroxisome proliferator-activated receptor gamma (Homo sapiens) (UniProt P37231); assay: Inhibition of PPARgamma (unknown origin) at 10 uM
T3 sequence (whole entry): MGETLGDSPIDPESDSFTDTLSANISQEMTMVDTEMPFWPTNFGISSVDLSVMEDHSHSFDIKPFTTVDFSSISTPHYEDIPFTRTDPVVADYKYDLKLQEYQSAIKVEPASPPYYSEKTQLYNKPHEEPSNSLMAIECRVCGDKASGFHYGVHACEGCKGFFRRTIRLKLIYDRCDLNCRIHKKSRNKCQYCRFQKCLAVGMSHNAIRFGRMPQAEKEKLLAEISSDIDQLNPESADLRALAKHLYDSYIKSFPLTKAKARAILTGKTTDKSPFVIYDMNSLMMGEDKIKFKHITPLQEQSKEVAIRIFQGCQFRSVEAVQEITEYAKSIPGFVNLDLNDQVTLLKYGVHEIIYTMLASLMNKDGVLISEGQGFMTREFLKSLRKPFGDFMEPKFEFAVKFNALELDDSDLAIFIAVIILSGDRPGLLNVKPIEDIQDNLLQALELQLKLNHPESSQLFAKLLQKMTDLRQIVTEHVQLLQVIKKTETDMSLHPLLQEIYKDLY
Procedure, shortened: as §1

[15] = Kinetic aqueous solubility of the compound in PBS at pH 7.4; type: physicochemical; conditions: read-out: Kinetic_solubility
[16] = Permeability of the compound from apical to basolateral direction in human Caco2 cells; type: ADME, cell-based; conditions: caco-2
[17] = system: Liver; assay: Half life in mouse liver microsomes; type: ADME
Procedure, shortened: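 Incubated with mouse liver microsomes in the presence of NADPH, run by a contract lab; read-out is the half-life (T1/2) in minutes.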

[18] = Chemical stability of the compound in PBS buffer at pH 7.4 after 48 hrs; type: physicochemical; conditions: read-out: Stability
Procedure, shortened: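 PBS buffer pH 7.4 for 48 h; percent compound remaining.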

[19] = target: T4, 5-hydroxytryptamine receptor 2C (Homo sapiens) (UniProt P28335); assay: Inhibition of 5-HT2C (unknown origin) at 10 uM
T4 sequence (whole entry): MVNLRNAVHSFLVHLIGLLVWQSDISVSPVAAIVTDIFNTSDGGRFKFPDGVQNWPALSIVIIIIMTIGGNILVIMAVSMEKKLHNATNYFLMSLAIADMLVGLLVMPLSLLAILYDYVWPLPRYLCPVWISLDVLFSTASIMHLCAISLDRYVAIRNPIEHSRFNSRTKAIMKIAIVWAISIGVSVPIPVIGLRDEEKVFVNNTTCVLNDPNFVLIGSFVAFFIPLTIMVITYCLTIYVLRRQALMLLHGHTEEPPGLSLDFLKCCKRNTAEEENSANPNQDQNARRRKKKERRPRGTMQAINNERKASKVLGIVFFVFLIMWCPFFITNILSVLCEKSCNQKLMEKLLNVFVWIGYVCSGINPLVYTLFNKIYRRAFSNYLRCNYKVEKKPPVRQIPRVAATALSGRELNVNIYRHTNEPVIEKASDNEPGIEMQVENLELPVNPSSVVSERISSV
Procedure, shortened: as §1

[20] = target: T1, Ubiquitin carboxyl-terminal hydrolase 1/WD repeat-containing protein 48; assay: Inhibition of human USP1/UAF1 in human […] cells assessed as increase in Ub-PCNA measured after 4 hrs by Western blotting analysis; type: cell-based
[21] = target: T1, Ubiquitin carboxyl-terminal hydrolase 1/WD repeat-containing protein 48; assay: Inhibition of human USP1/UAF1 in human […] cells assessed as increase in Ub-PCNA measured at 1 uM after 4 hrs by Western blotting analysis; type: cell-based

SMILES: Cc1cnc(-c2ccccc2C2COC2)nc1NCc1ccc(-n2ccnn2)cc1
inhibition [3]: inactive
t1/2 [2]: > 30 min
IC50 [1]: Not Active

SMILES: COc1cnc(-c2ccccc2C(C)C)nc1NCc1ccc(-c2cccnc2)cc1
inhibition at 5 µM [4]: > 70%
IC50 [5]: 70 nM

SMILES: Cc1cnc(-c2ccccc2C(C)C)nc1NCc1ccc(-n2ccnn2)cc1
inhibition [6]: > 50%
logD [7]: 1.97
inhibition [8]: > 50%
remaining at 2 h [9]: 99%
t1/2 [2]: 15 min
t1/2 [10]: 26 min
inhibition [11]: > 50%
inhibition [12]: > 50%
inhibition at 5 µM [4]: > 70%
inhibition [13]: > 50%
inhibition [14]: > 50%
solubility kinetic [15]: 86 µM (≈ 33.1 µg/mL)
Papp [16]: 22.98 ×10⁻⁶ cm/s
t1/2 [17]: 15 min
remaining at 48 h [18]: 99%
inhibition [19]: > 50%

SMILES: FC(F)(F)c1ccccc1-c1nc(NCc2cccs2)c2ccccc2n1
inhibition [20]: Dose-dependent effect
IC50 [5]: 7900 nM

SMILES: Cc1cnc(-c2ccccc2C(C)C)nc1NCc1ccc(-n2ccnc2)cc1
inhibition at 5 µM [4]: > 70%
IC50 [5]: 300 nM

SMILES: Cc1cnc(-c2ccccc2C(C)C)nc1NCC1CCN(c2cccnc2)CC1
inhibition at 5 µM [4]: > 70%
inhibition [20]: Dose-dependent effect
IC50 [5]: 80 nM
Activity [21]: Active

SMILES: Cc1cnc(-c2ccccc2C(C)C)nc1NCC1CCN(C)CC1
IC50 [1]: Not Active

SMILES: CC(C)c1ccccc1-c1nc(NCc2ccc(-c3cccnc3)cc2)c2occc2n1
inhibition at 5 µM [4]: > 70%
IC50 [5]: 80 nM

Next, values leading:

IC50 [1]: Not Active
SMILES: c1cncc(-c2ccc(CNc3nc(C4CCCC4)nc4ccccc34)cc2)c1

t1/2 [2]: > 30 min
IC50 [1]: Not Active
SMILES: Cc1cnc(-c2ccccc2C2COC2)nc1NCc1ccc(-c2cccnc2)cc1

IC50 [1]: Not Active
SMILES: c1cncc(-c2ccc(CNc3nc(N4CCCC4)nc4ccccc34)cc2)c1

IC50 [1]: Not Active
SMILES: FC(F)(F)c1ccc(-c2nc(NCc3ccc(-c4cccnc4)cc3)c3ccccc3n2)cc1

IC50 [1]: Not Active
SMILES: c1cncc(-c2ccc(CNc3nc(-n4ccnc4)nc4ccccc34)cc2)c1

IC50 [1]: Not Active
SMILES: FC(F)(F)c1cccc(-c2nc(NCc3ccc(-c4cccnc4)cc3)c3ccccc3n2)c1

IC50 [1]: Not Active
SMILES: c1cncc(-c2ccc(CNc3nc(N4CCOCC4)nc4ccccc34)cc2)c1
